From article PMC11069345 (Bioorganic chemistry, 2024)
Where two headings read alike, the source gives them in different places. Blank lines part the entries; values can stand above or below the compound they belong to.

Assays:
[1] = system: HEK293 and HEK293-ABCG2 cells; experiment: Cell viability MTT assay, 72 h; format: cell-based, human
Procedure, shortened: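 Parental HEK293 and HEK293-ABCG2 cells were seeded at 1.5×10^4 cells/well, left overnight, then exposed to test compound at 0.19–100 μM for 72 h at 37 °C under 5% CO2. Medium was replaced with 0.5 mg mL−1 MTT for 4 h. Formazan was dissolved in DMSO/ethanol (1:1) and absorbance read at 570 nm.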

ABCG2 [2] = molecular target: T1, ABCG2 (Homo sapiens, UniProt Q9UNQ0); format: biochemical
T1 sequence (Q9UNQ0 1-655): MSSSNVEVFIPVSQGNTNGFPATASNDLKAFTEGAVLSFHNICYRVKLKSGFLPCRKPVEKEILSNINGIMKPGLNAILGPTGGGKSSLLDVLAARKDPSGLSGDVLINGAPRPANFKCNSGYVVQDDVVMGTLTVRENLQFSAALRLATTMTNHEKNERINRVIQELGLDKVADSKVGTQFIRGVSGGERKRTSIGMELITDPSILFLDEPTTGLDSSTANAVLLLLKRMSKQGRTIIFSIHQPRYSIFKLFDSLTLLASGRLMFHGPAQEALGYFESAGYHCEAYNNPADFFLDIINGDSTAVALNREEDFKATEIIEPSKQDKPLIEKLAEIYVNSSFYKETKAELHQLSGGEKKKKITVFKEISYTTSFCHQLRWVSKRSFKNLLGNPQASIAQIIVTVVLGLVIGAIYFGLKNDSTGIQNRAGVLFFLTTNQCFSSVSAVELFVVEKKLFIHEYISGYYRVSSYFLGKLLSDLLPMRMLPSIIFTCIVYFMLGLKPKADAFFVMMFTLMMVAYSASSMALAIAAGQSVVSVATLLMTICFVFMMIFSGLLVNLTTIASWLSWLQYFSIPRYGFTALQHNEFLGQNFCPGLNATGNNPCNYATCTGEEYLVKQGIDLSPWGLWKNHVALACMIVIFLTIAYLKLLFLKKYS

ABCG2 mRNA expression = experiment: mRNA expression levels by qPCR in HEK293-ABCG2 cells; format: cell-based, human; settings: 50 μM, 72 h
HEK293-ABCG2 cells = experiment: Chemosensitization assay, co-treatment with SN-38, MTT, 72 h; format: cell-based, human; settings: co-treatment with SN-38 0.05 μM, 11 at saturating concentration, Ko143 at 0.5 μM
ABCG2 (BCRP) [3] = molecular target: T2, ABCG2 (BCRP) (Homo sapiens, UniProt Q9UNQ0)
T2 sequence (Q9UNQ0 1-655): T1 sequence (Q9UNQ0 1-655)

ABCB1 (P-gp) [4] = molecular target: T3, ABCB1 (P-gp) (Homo sapiens, UniProt P08183)
T3 sequence (P08183 whole entry): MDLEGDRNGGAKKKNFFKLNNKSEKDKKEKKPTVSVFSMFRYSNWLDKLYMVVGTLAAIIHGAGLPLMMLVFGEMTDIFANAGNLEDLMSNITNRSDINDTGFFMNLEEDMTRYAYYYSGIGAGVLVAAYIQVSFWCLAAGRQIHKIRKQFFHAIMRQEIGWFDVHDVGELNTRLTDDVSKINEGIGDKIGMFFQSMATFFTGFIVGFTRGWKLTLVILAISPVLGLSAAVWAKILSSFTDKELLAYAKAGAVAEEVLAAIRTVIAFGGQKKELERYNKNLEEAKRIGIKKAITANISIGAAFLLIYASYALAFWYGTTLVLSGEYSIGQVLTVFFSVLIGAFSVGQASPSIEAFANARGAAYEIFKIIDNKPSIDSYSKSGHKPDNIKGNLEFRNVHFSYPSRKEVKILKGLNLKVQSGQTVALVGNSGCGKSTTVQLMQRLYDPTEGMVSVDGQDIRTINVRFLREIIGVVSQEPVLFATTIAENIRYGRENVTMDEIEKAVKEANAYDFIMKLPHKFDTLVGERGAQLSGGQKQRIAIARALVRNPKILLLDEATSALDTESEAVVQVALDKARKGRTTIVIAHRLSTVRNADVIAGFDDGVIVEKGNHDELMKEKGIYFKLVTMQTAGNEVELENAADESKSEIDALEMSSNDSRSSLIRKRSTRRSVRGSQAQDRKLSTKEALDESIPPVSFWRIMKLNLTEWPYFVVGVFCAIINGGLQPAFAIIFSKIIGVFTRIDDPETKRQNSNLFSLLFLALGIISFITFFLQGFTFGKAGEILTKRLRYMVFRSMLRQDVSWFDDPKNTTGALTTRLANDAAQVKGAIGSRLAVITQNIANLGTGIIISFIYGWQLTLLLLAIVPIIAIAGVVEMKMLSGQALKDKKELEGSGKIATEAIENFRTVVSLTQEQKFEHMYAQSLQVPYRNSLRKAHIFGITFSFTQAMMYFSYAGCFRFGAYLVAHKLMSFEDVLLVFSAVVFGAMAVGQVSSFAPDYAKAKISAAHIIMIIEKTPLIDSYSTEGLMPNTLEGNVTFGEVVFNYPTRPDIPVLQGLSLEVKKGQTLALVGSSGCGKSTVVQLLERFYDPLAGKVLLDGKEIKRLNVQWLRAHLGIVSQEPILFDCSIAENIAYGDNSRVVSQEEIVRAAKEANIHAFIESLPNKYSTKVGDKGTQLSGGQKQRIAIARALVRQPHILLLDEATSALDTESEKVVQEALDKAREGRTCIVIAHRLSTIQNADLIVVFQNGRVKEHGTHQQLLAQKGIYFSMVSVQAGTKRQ

ABCC1 (MRP1) [5] = molecular target: T4, ABCC1 (MRP1) (Homo sapiens, UniProt P33527)
T4 sequence (P33527 whole entry): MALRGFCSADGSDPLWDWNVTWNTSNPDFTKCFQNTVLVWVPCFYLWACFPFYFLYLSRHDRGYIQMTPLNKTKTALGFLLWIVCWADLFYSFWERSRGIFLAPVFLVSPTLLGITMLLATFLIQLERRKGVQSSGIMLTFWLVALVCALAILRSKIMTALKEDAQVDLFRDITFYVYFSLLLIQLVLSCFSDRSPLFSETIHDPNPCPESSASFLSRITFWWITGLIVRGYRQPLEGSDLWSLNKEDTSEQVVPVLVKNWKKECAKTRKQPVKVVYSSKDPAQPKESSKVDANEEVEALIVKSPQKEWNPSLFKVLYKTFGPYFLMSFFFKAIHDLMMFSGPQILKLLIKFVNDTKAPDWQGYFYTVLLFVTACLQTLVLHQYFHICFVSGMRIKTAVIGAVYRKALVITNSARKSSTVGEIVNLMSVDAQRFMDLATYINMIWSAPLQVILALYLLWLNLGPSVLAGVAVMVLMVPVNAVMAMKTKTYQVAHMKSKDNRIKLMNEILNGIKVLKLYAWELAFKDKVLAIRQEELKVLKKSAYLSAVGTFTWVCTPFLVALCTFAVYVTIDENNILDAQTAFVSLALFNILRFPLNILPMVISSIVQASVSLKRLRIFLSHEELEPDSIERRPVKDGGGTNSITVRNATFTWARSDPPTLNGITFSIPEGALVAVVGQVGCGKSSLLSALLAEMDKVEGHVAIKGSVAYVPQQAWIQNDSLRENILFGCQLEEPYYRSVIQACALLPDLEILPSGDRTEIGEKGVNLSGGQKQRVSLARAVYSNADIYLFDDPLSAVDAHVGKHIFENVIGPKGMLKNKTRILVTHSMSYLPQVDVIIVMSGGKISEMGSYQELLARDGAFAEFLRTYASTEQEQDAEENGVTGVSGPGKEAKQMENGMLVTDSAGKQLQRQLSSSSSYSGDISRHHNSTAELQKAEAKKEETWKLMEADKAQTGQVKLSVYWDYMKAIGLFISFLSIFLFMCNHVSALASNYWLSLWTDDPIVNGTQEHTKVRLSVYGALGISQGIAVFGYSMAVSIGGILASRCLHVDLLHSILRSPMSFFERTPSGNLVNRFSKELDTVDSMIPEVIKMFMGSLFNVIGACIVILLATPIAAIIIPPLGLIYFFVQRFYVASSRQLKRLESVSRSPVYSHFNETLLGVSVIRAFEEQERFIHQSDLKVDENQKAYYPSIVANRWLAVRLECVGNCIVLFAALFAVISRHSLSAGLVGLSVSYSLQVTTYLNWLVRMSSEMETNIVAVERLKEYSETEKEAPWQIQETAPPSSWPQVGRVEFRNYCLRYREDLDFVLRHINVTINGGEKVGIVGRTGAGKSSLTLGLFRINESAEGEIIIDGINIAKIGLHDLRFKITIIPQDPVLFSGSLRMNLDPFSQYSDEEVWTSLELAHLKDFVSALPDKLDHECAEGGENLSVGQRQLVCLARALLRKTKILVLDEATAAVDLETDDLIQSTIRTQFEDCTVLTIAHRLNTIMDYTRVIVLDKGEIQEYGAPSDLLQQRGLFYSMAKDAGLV

ABCC1 (MRP1) [6] = molecular target: T4, ABCC1 (MRP1); experiment: Transport inhibition assay: calcein-AM in BHK21-ABCC1 cells, flow cytometry; settings: for Inhibition (% ± SD) ABCC1 (MRP1) 10 μM: 10 μM compound; for Inhibition (% ± SD) ABCC1 (MRP1) 10 μM / Inhibition (% ± SD) ABCC1 (MRP1) 50 μM: calcein-AM 0.15 μM, relative to verapamil 30 μM (100%); for Inhibition (% ± SD) ABCC1 (MRP1) 50 μM: 50 μM compound
ABCB1 (P-gp) [7] = molecular target: T3, ABCB1 (P-gp); experiment: Transport inhibition assay: rhodamine 123 in NIH3T3-ABCB1 cells, flow cytometry; settings: for Inhibition (% ± SD) ABCB1 (P-gp) 10 μM: 10 μM compound; for Inhibition (% ± SD) ABCB1 (P-gp) 10 μM / Inhibition (% ± SD) ABCB1 (P-gp) 50 μM: rhodamine 123 5 μM, relative to GF120918 0.5 μM (100%); for Inhibition (% ± SD) ABCB1 (P-gp) 50 μM: 50 μM compound
ABCG2 (BCRP) [8] = molecular target: T2, ABCG2 (BCRP); settings: for Inhibition (% ± SD) ABCG2 (BCRP) 10 μM: 10 μM compound; for Inhibition (% ± SD) ABCG2 (BCRP) 10 μM / Inhibition (% ± SD) ABCG2 (BCRP) 50 μM: mitoxantrone 5 μM, 30 min, relative to Ko143 0.5 μM (100%); for Inhibition (% ± SD) ABCG2 (BCRP) 50 μM: 50 μM compound
[9] = cited from earlier work
ABCG2 [10] = molecular target: T1, ABCG2; settings: cited from earlier work
[11] = human, probe mitoxantrone (5 μM)

Stimulation of ABCG2 ATPase activity (ABCG2 [2]): ~ 60% | Inhibition of ABCG2 ATPase activity (ABCG2 [2]; 50 µM): ~ 30% | Extent of ABCG2 inhibition (partial or complete inhibitor) (ABCG2 (BCRP) [3]): complete ABCG2 inhibitor | IC50 (ABCG2 (BCRP) [3]): 9.5 µM | Inhibition (% ± SD) ABCG2 (BCRP) 10 μM (ABCG2 (BCRP) [3]): 62.0 ± 11.9% | Type of inhibition (Lineweaver-Burk plot) (ABCG2 (BCRP) [3]): mixed type of inhibition | Inhibition (% ± SD) ABCB1 (P-gp) 10 μM (ABCB1 (P-gp) [4]): −0.7 ± 1.2% | Inhibition (% ± SD) ABCB1 (P-gp) 50 μM (ABCB1 (P-gp) [4]): 2.8 ± 3.8% | Inhibition (% ± SD) ABCC1 (MRP1) 10 μM (ABCC1 (MRP1) [5]): 4.9 ± 7.0% | Inhibition (% ± SD) ABCC1 (MRP1) 50 μM (ABCC1 (MRP1) [5]): 11.5 ± 5.8%
Structure (SMILES): C=CCc1ccc(O)c(-c2cc(CC=C)ccc2OC)c1 [Compound 11]
Concentration with cytotoxic effect ([1]; 0.19 – 100 μM tested, HEK293 and HEK293-ABCG2): > 100 µM | IG50 (concentration that reduces 50% of the cell viability) ([1]; estimated): > 100 µM | Effect on mRNA ABCG2 expression levels (ABCG2 mRNA expression): did not significantly affect the transcriptional levels of ABCG2 | Reversion of ABCG2-mediated resistance to SN-38 (cell viability) (HEK293-ABCG2 cells): completely revert the MDR phenotype mediated by ABCG2

Inhibition (% ± SD) ABCG2 (BCRP) 10 μM (ABCG2 (BCRP) [3]): 5.9 ± 10.9% | Inhibition (% ± SD) ABCG2 (BCRP) 50 μM (ABCG2 (BCRP) [3]): 32.8 ± 5.5% | Inhibition (% ± SD) ABCB1 (P-gp) 10 μM (ABCB1 (P-gp) [4]): −1.1 ± 1.5% | Inhibition (% ± SD) ABCB1 (P-gp) 50 μM (ABCB1 (P-gp) [4]): −0.5 ± 2.1% | Inhibition (% ± SD) ABCC1 (MRP1) 10 μM (ABCC1 (MRP1) [5]): 2.6 ± 1.8% | Inhibition (% ± SD) ABCC1 (MRP1) 50 μM (ABCC1 (MRP1) [5]): 9.1 ± 3.3%
Structure (SMILES): C=CCc1ccc(OC)c(-c2cc(CC=C)ccc2OC)c1 [Compound 12]

inhibition at 30 min, 10 μM (ABCC1 (MRP1) [6]; probe calcein-AM (0.15 μM)): 2.9 ± 4.3% | inhibition at 30 min, 50 μM (ABCC1 (MRP1) [6]; probe calcein-AM (0.15 μM)): 4.7 ± 6.4% | inhibition at 30 min, 10 μM (ABCB1 (P-gp) [7]; probe rhodamine 123 (5 μM)): 1.1 ± 4.6% | inhibition at 30 min, 50 μM (ABCB1 (P-gp) [7]; probe rhodamine 123 (5 μM)): -1.2 ± 1.8%
Structure (SMILES): C=CCc1ccc(OC)c(-c2cc(CC=C)cc(O)c2O)c1 [Compound 13, 5,5’-diallyl-2’-methoxy-[1,1’-biphenyl]-2,3-diol]
inhibition at 30 min, 10 μM (ABCG2 (BCRP) [8]; [11]): 4 ± 4.4% | inhibition at 30 min, 50 μM (ABCG2 (BCRP) [8]; [11]): 19.5 ± 4.4%

Structure (SMILES): CCCc1ccc(O)c(-c2cc(CCC)ccc2O)c1 [Compound 14]
Inhibition (% ± SD) ABCC1 (MRP1) 10 μM (ABCC1 (MRP1) [6]): 5.6 ± 5.5% | Inhibition (% ± SD) ABCC1 (MRP1) 50 μM (ABCC1 (MRP1) [6]): 16.0 ± 10.7% | Inhibition (% ± SD) ABCB1 (P-gp) 10 μM (ABCB1 (P-gp) [7]): 0.5 ± 0.9% | Inhibition (% ± SD) ABCB1 (P-gp) 50 μM (ABCB1 (P-gp) [7]): −6.4 ± 0.3% | Inhibition (% ± SD) ABCG2 (BCRP) 10 μM (ABCG2 (BCRP) [8]): 1.8 ± 1.7% | Inhibition (% ± SD) ABCG2 (BCRP) 50 μM (ABCG2 (BCRP) [8]): 19.5 ± 4.5%

Structure (SMILES): CCCc1ccc(O)c(-c2cc(CCC)ccc2OC)c1 [Compound 15]
Inhibition (% ± SD) ABCC1 (MRP1) 10 μM (ABCC1 (MRP1) [6]): 4.3 ± 3.9% | Inhibition (% ± SD) ABCC1 (MRP1) 50 μM (ABCC1 (MRP1) [6]): 5.8 ± 4.1% | Inhibition (% ± SD) ABCB1 (P-gp) 10 μM (ABCB1 (P-gp) [7]): 0.2 ± 0.8% | Inhibition (% ± SD) ABCB1 (P-gp) 50 μM (ABCB1 (P-gp) [7]): 2.0 ± 1.9% | Inhibition (% ± SD) ABCG2 (BCRP) 10 μM (ABCG2 (BCRP) [8]): 1.1 ± 5.4% | Inhibition (% ± SD) ABCG2 (BCRP) 50 μM (ABCG2 (BCRP) [8]): 20.4 ± 1.7%

Structure (SMILES): COc1ccc2c3c([nH]c2c1)[C@H](CC(C)C)N1C(=O)[C@H](CCC(=O)OC(C)(C)C)NC(=O)[C@@H]1C3 [Ko143, reference compound]
Reversion of ABCG2-mediated resistance to SN-38 (cell viability) (HEK293-ABCG2 cells): same percentage of cell viability as the observed for HEK293 cells exposed to SN-38 alone | IG50 (cytotoxicity) [9]: 18 to 34 µM

Structure (SMILES): C=CCc1ccc(O)c(-c2ccc(O)c(CC=C)c2)c1 [honokiol]
Transport by ABCG2 (substrate) (ABCG2 [10]): substrates of ABCG2

Structure (SMILES): C=CCc1ccc(O)c(-c2cc(CC=C)ccc2O)c1 [magnolol]
Transport by ABCG2 (substrate) (ABCG2 [10]): substrates of ABCG2
